Test results from ChEMBL document CHEMBL1122125, “Synthesis and in vivo antitumor activity of potential 5-fluorouracil prodrugs” (1982).

How the values were obtained:
[1] = test system: Mus musculus; assay: Antitumor activity was determined for average 7-day weight change against P-388 leukemia in mice at a dose of 300 mg/kg; format: functional
Method in brief: (§1)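 Male B6D2F1J mice given 10⁶ P-388 cells ip on day 0, then treated ip once daily on days 1-4 (qd × 4), 5 mice per dose group. Compounds dosed in sterile saline, except one lipophilic thioether given in 10% Tween 80. Mice weighed on days 1 and 7; mean weight per mouse on day 1 and 7-day weight change reported in g and as percent.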

[2] = test system: Mus musculus; assay: Antitumor activity was determined for average 7-day weight change against P-388 leukemia in mice at a dose of 75 mg/kg; format: functional; method in brief: as §1
[3] = test system: Mus musculus; assay: Antitumor activity was determined for average weight on day 1 against P-388 leukemia in mice at a dose of 300 mg/kg; format: functional
Method in brief: (§2)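 Male B6D2F1J mice, groups of 5, inoculated ip with 10⁶ P-388 cells on day 0. Drug given ip on days 1-4 (qd × 4) in sterile saline, or in 10% Tween 80 for the poorly water-soluble thioether. Average weight per mouse recorded on day 1, with reweighing on day 7 for percent weight change. Untreated control groups had 10-17 animals per experiment.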

[4] = test system: Mus musculus; assay: Antitumor activity was determined for average weight on day 1 against P-388 leukemia in mice at a dose of 600 mg/kg; format: functional; method in brief: as §2
[5] = test system: Mus musculus; assay: Antitumor activity was determined for average weight on day 1 against P-388 leukemia in mice at a dose of 75 mg/kg; format: functional; method in brief: as §2
[6] = test system: Mus musculus; assay: Antitumor activity was determined for average weight on day 1 against P-388 leukemia in mice at a dose of 150 mg/kg; format: functional; method in brief: as §1
[7] = test system: Mus musculus; assay: Percent increase in life span against P-388 leukemia in mice was determined at a dose of 600 mg/kg; format: functional; settings: P388
Method in brief: (§3)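 Male B6D2F1J mice, 5 per dose group, received 10⁶ P-388 cells ip on day 0. Dosing was ip qd × 4 on days 1-4 in sterile saline, or 10% Tween 80 for the butyl thioether. Median survival times of treated (T) and untreated control (C, 10-17 mice) groups were compared: %ILS = [(T/C) − 1]100. Weights taken on days 1 and 7.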

[8] = test system: Mus musculus; assay: Percent increase in life span against P-388 leukemia in mice was determined at a dose of 75 mg/kg; format: functional; settings: P388; method in brief: as §3
[9] = test system: Mus musculus; assay: Antitumor activity was determined for average 7-day weight change against P-388 leukemia in mice at a dose of 150 mg/kg; format: functional; method in brief: as §1
[10] = test system: Mus musculus; assay: Percent increase in life span against P-388 leukemia in mice was determined at a dose of 150 mg/kg; format: functional; settings: P388; method in brief: as §3
[11] = test system: Mus musculus; assay: Percent increase in life span against P-388 leukemia in mice was determined at a dose of 300 mg/kg; format: functional; settings: P388; method in brief: as §3
[12] = test system: Mus musculus; assay: Antitumor activity was determined for survival range of mice against P-388 leukemia in mice at a dose of 600 mg/kg; format: functional
Method in brief: (§4)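 Male B6D2F1J mice implanted ip with 10⁶ P-388 cells on day 0; test agents given ip on days 1–4 (qd × 4) in sterile saline, or in 10% Tween 80 for the lipophilic thioether. Groups of 5 treated mice, with 10–17 untreated controls per experiment. Mice weighed on days 1 and 7 to give the 7-day weight change in g and %. Survival recorded in days as median and range.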

[13] = test system: Mus musculus; assay: Antitumor activity was determined for survival range of mice against P-388 leukemia in mice at a dose of 75 mg/kg; format: functional
Method in brief: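 Male B6D2F1J mice, 5 per dose group, implanted ip with 10⁶ P-388 leukemia cells on day 0. Drug given ip daily on days 1-4 (qd × 4) in sterile saline, or in 10% Tween 80 for the butyl thioether. Survival range recorded in days. Untreated control groups had 10-17 animals per experiment. Mice weighed on days 1 and 7.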

[14] = test system: Mus musculus; assay: Antitumor activity was determined for median survival of mice against P-388 leukemia in mice at a dose of 150 mg/kg; format: functional; method in brief: as §4
[15] = test system: Mus musculus; assay: Antitumor activity was determined for median survival of mice against P-388 leukemia in mice at a dose of 75 mg/kg; format: functional; method in brief: as §4
[16] = test system: Mus musculus; assay: Antitumor activity was determined for survival range of mice against P-388 leukemia in mice at a dose of 150 mg/kg; format: functional; method in brief: as §4
[17] = test system: Mus musculus; assay: Antitumor activity was determined for survival range of mice against P-388 leukemia in mice at a dose of 300 mg/kg; format: functional; method in brief: as §4
[18] = test system: Mus musculus; assay: Antitumor activity was determined for median survival of mice against P-388 leukemia in mice at a dose of 600 mg/kg; format: functional; method in brief: as §4
[19] = test system: Mus musculus; assay: Antitumor activity was determined for 7-day average percent weight change against P-388 leukemia in mice at a dose of 150 mg/kg; format: functional; method in brief: as §1
[20] = test system: Mus musculus; assay: Antitumor activity was determined for 7-day average percent weight change against P-388 leukemia in mice at a dose of 300 mg/kg; format: functional; method in brief: as §1
[21] = test system: Mus musculus; assay: Antitumor activity was determined for 7-day average percent weight change against P-388 leukemia in mice at a dose of 75 mg/kg; format: functional; method in brief: as §1
[22] = test system: L1210; assay: Evaluated for cytotoxicity against L1210 mouse leukemia cells; format: functional; settings: read-out: ID50 (the source's name)
Method in brief: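 L1210 murine leukemia cells in Eagle's minimal essential medium with 15% fetal calf serum, streptomycin (100 μg/mL), penicillin (100 units/mL) and 0.05 mM 2-mercaptoethanol. Cells counted by Coulter counter after 48 h exposure. ID50 is the 50% growth-inhibitory dose. Triplicate assays, standard deviation ±10%.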

[23] = test system: Mus musculus; assay: Antitumor activity was determined for median survival of mice against P-388 leukemia in mice at a dose of 300 mg/kg; format: functional; method in brief: as §4
[24] = test system: P388; assay: Percent increase in life span against P-388 leukemia in mice was determined at a dose of 15 mg/kg; format: functional; settings: Mus musculus; method in brief: as §3
[25] = test system: P388; assay: Percent increase in life span against P-388 leukemia in mice was determined at a dose of 30 mg/kg; format: functional; settings: Mus musculus; method in brief: as §3
[26] = test system: P388; assay: Antitumor activity was determined for median survival of mice against P-388 leukemia in mice at a dose of 15 mg/kg; format: functional, Mus musculus; method in brief: as §4
[27] = test system: P388; assay: Antitumor activity was determined for median survival of mice against P-388 leukemia in mice at a dose of 30 mg/kg; format: functional, Mus musculus; method in brief: as §4
[28] = test system: P388; assay: Antitumor activity was determined for survival range of mice against P-388 leukemia in mice at a dose of 30 mg/kg; format: functional, Mus musculus; method in brief: as §4
[29] = test system: P388; assay: Antitumor activity was determined for 7-day average percent weight change against P-388 leukemia in mice at a dose of 15 mg/kg; format: functional, Mus musculus; method in brief: as §4
[30] = test system: P388; assay: Antitumor activity was determined for 7-day average percent weight change against P-388 leukemia in mice at a dose of 30 mg/kg; format: functional, Mus musculus; method in brief: as §4
[31] = test system: P388; assay: Antitumor activity was determined for average 7-day weight change against P-388 leukemia in mice at a dose of 15 mg/kg; format: functional, Mus musculus; method in brief: as §4
[32] = test system: P388; assay: Antitumor activity was determined for average 7-day weight change against P-388 leukemia in mice at a dose of 30 mg/kg; format: functional, Mus musculus; method in brief: as §4
[33] = test system: P388; assay: Antitumor activity was determined for average weight on day 1 against P-388 leukemia in mice at a dose of 15 mg/kg; format: functional, Mus musculus; method in brief: as §4
[34] = test system: P388; assay: Antitumor activity was determined for average weight on day 1 against P-388 leukemia in mice at a dose of 30 mg/kg; format: functional, Mus musculus; method in brief: as §4
[35] = test system: P388; assay: Antitumor activity was determined for survival range of mice against P-388 leukemia in mice at a dose of 15 mg/kg; format: functional, Mus musculus; method in brief: as §4

CCCCSC[C@H]1OC(n2cc(F)c(=O)[nH]c2=O)[C@H](O)[C@@H]1O (stereo partly specified)
Average weight [1]: -0.4 g mouse-1 | Average weight [2]: 2 g mouse-1 | Average weight [3]: 28 g mouse-1 | Average weight [4]: 26.4 g mouse-1 | Average weight [5]: 26.6 g mouse-1 | Average weight [6]: 27.8 g mouse-1 | ILS at 600 mg/kg [7]: -67% | ILS at 75 mg/kg [8]: -9% | Average weight [9]: 1.4 g mouse-1 | ILS at 150 mg/kg [10]: -9% | ILS at 300 mg/kg [11]: -9% | Survival range [12]: 3 | Survival range [13]: 11 | Survival median [14]: 11 | Survival median [15]: 11 | Survival range [16]: 10 | Survival range [17]: 11 | Survival median [18]: 4 | Weight change [19]: 5% | Weight change [20]: -1% | Weight change [21]: 8% | IC50 [22]: 270 µM | Survival median [23]: 11

O=c1[nH]cc(F)c(=O)[nH]1 [FLUOROURACIL]
ILS at 15 mg/kg [24]: 73% | ILS at 30 mg/kg [25]: 91% | Survival median [26]: 19 | Survival median [27]: 21 | Survival range [28]: 11 | Weight change [29]: 2% | Weight change [30]: -13% | Average weight [31]: 0.4 g mouse-1 | Average weight [32]: -3.2 g mouse-1 | Average weight [33]: 24.4 g mouse-1 | Average weight [34]: 24.2 g mouse-1 | IC50 [22]: 1 µM | Survival range [35]: 15
